Data on 23 molecules can be found in ChEMBL document CHEMBL3046965, “Synthesis and quantitative structure-antifungal activity relationships of clovane derivatives against Botrytis cinerea” (2009).

Each structure is given as a SMILES string.

What all share (assay type): functional
What all share (settings): UCA 992, 144 h

The subject of experiment [1] is Botrytis cinerea. Put plainly: Antifungal activity against Botryotinia fuckeliana UCA 992 assessed as inhibition of radial growth at 200 ug/mL after 6 days relative to control. The method in brief: (§1)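 Radial growth assay on glucose-malt-peptone-agar (61 g/L, pH 6.5-7.0). Compounds dissolved in EtOH, giving 50-200 mg L-1 final in the medium, with equal EtOH in control and treated plates. A 5 mm mycelial disk from an actively growing culture was placed at the plate centre and radial growth followed for 6 days. % inhibition = 100 - [(treated growth/control growth) × 100]. At least three independent experiments, each in triplicate, ± SD.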

Experiment [2] relates to Botrytis cinerea. Description: Antifungal activity against Botryotinia fuckeliana UCA 992 assessed as inhibition of radial growth at 100 ug/mL after 6 days relative to control. The method in brief: as §1
The test system of experiment [3] is Botrytis cinerea. Put plainly: Antifungal activity against Botryotinia fuckeliana UCA 992 assessed as inhibition of radial growth at 50 ug/mL after 6 days relative to control. The method in brief:
as §1

What is called inhibition is how much of the control response was suppressed.

For the molecule `CC1(C)C[C@H](O)[C@]23CC[C@H](O)[C@@](C)(CC[C@@H]12)C3`, the inhibition at 200 µg/mL with Botrytis cinerea [1] stood at 30%. In addition, the inhibition at 100 µg/mL with Botrytis cinerea [2] was 24%. Also, the inhibition at 50 µg/mL in the experiment with Botrytis cinerea [3] amounted to 21%.

`CO[C@H]1CC(C)(C)[C@@H]2CC[C@@]3(C)C[C@]12CCC3=O`: the inhibition at 200 µg/mL in the experiment on Botrytis cinerea [1] came out at 76%. Further, the inhibition at 100 µg/mL with Botrytis cinerea [2] amounted to 42%. Further, the inhibition at 50 µg/mL in the experiment on Botrytis cinerea [3] is 17%.

Turning to `CC1(C)CC(=O)[C@]23CCC(=O)[C@@](C)(CC[C@@H]12)C3`, in the experiment with Botrytis cinerea [1], the inhibition at 200 µg/mL came to 36%. Also, the inhibition at 100 µg/mL in the experiment on Botrytis cinerea [2] came to 25%. Moreover, the inhibition at 50 µg/mL in the experiment with Botrytis cinerea [3] was determined as 21%.

As for `CO[C@H]1CC(C)(C)[C@@H]2CC[C@@]3(CO)C[C@]12CC[C@H]3O`, the inhibition at 200 µg/mL with Botrytis cinerea [1] came out at 24%. Also, the inhibition at 100 µg/mL in the experiment on Botrytis cinerea [2] was 9%. Moreover, the inhibition at 50 µg/mL in the experiment with Botrytis cinerea [3] was determined as 2%.

As for `CO[C@H]1CC(C)(C)[C@@H]2CC[C@@]3(C)C[C@]12CC[C@@H]3O`, the inhibition at 200 µg/mL with Botrytis cinerea [1] was determined as 65%. Further, in the experiment with Botrytis cinerea [2], the inhibition at 100 µg/mL amounted to 43%. For the same molecule, in the experiment with Botrytis cinerea [3], the inhibition at 50 µg/mL came to 29%.

In the case of `C=CCO[C@H]1CC(C)(C)[C@@H]2CC[C@@]3(C)C[C@]12CC[C@H]3O`, the inhibition at 200 µg/mL in the experiment on Botrytis cinerea [1] worked out at 82%. In the experiment with Botrytis cinerea [2], the inhibition at 100 µg/mL stood at 72%. In addition, the inhibition at 50 µg/mL with Botrytis cinerea [3] is 63%.

As for `CC1(C)C[C@H](OCCN)[C@]23CC[C@@H](O)[C@@](C)(CC[C@@H]12)C3`, the inhibition at 200 µg/mL with Botrytis cinerea [1] was 97%. Besides, in the experiment with Botrytis cinerea [2], the inhibition at 100 µg/mL is 82%. The inhibition at 50 µg/mL in the experiment on Botrytis cinerea [3] was determined as 50%.

Regarding `CC1(C)C[C@H](OCCCl)[C@]23CC[C@@H](O)[C@@](C)(CC[C@@H]12)C3`, the inhibition at 200 µg/mL in the experiment with Botrytis cinerea [1] came to 66%. The inhibition at 100 µg/mL in the experiment on Botrytis cinerea [2] worked out at 64%. For the same molecule, the inhibition at 50 µg/mL in the experiment on Botrytis cinerea [3] was 56%.

Take `CC1(C)C[C@H](OCCBr)[C@]23CC[C@@H](O)[C@@](C)(CC[C@@H]12)C3`: the inhibition at 200 µg/mL in the experiment on Botrytis cinerea [1] was found to be 77%. Also, the inhibition at 100 µg/mL in the experiment with Botrytis cinerea [2] came to 73%. Further, the inhibition at 50 µg/mL with Botrytis cinerea [3] was 68%.

With `CC1(C)C[C@H](OCCI)[C@]23CC[C@@H](O)[C@@](C)(CC[C@@H]12)C3`, the inhibition at 200 µg/mL in the experiment with Botrytis cinerea [1] worked out at 70%. Moreover, in the experiment with Botrytis cinerea [2], the inhibition at 100 µg/mL is 67%. In addition, the inhibition at 50 µg/mL with Botrytis cinerea [3] turned out to be 65%.

`CC1(C)C[C@H](OCCS)[C@]23CC[C@@H](O)[C@@](C)(CC[C@@H]12)C3`: the inhibition at 200 µg/mL in the experiment on Botrytis cinerea [1] was found to be 28%. Further, the inhibition at 100 µg/mL in the experiment on Botrytis cinerea [2] came to 27%. Also, the inhibition at 50 µg/mL with Botrytis cinerea [3] stood at 27%.

On to `CC1(C)C[C@H](OCC[N+](=O)[O-])[C@]23CC[C@@H](O)[C@@](C)(CC[C@@H]12)C3`, for which, in the experiment on Botrytis cinerea [1], the inhibition at 200 µg/mL was found to be 90%. In the experiment with Botrytis cinerea [2], the inhibition at 100 µg/mL was determined as 86%. Besides, the inhibition at 50 µg/mL in the experiment with Botrytis cinerea [3] was found to be 80%.

On to `CC1(C)C[C@H](OCCO)[C@]23CC[C@@H](O)[C@@](C)(CC[C@@H]12)C3`, for which the inhibition at 200 µg/mL in the experiment on Botrytis cinerea [1] amounted to 60%. Further, the inhibition at 100 µg/mL in the experiment with Botrytis cinerea [2] is 54%. Besides, the inhibition at 50 µg/mL in the experiment on Botrytis cinerea [3] is 48%.

On to `CC1(C)C[C@H](OCCn2ccnc2)[C@]23CC[C@@H](O)[C@@](C)(CC[C@@H]12)C3`, for which the inhibition at 200 µg/mL in the experiment on Botrytis cinerea [1] was 98%. The inhibition at 100 µg/mL in the experiment with Botrytis cinerea [2] is 84%. For the same molecule, in the experiment on Botrytis cinerea [3], the inhibition at 50 µg/mL came to 67%.

Consider `CC1(C)C[C@H](OCCOc2ccc([N+](=O)[O-])cc2)[C@]23CC[C@@H](O)[C@@](C)(CC[C@@H]12)C3`, for which the inhibition at 200 µg/mL with Botrytis cinerea [1] stood at 81%. Further, the inhibition at 100 µg/mL in the experiment on Botrytis cinerea [2] was found to be 79%. Moreover, the inhibition at 50 µg/mL in the experiment with Botrytis cinerea [3] worked out at 76%.

In the case of `CC1(C)C[C@H](OCCSC(=N)N)[C@]23CC[C@@H](O)[C@@](C)(CC[C@@H]12)C3`, the inhibition at 200 µg/mL in the experiment on Botrytis cinerea [1] was found to be 97%. The inhibition at 100 µg/mL in the experiment on Botrytis cinerea [2] stood at 83%. Besides, in the experiment with Botrytis cinerea [3], the inhibition at 50 µg/mL stood at 70%.

As to `CC1(C)C[C@H](OCCSc2ccccc2)[C@]23CC[C@@H](O)[C@@](C)(CC[C@@H]12)C3`, in the experiment with Botrytis cinerea [1], the inhibition at 200 µg/mL was determined as 24%. In addition, in the experiment on Botrytis cinerea [2], the inhibition at 100 µg/mL was found to be 12%. The inhibition at 50 µg/mL in the experiment with Botrytis cinerea [3] was 6%.

`CC1(C)C[C@H](OCCn2cncn2)[C@]23CC[C@@H](O)[C@@](C)(CC[C@@H]12)C3`: in the experiment with Botrytis cinerea [1], the inhibition at 200 µg/mL was 86%. Also, the inhibition at 100 µg/mL in the experiment with Botrytis cinerea [2] is 57%. Further, the inhibition at 50 µg/mL with Botrytis cinerea [3] was determined as 34%.

In the case of `CC(C)(C)O[C@H]1CC(C)(C)[C@@H]2CC[C@@]3(C)C[C@]12CC[C@H]3O`, the inhibition at 200 µg/mL in the experiment with Botrytis cinerea [1] was determined as 78%. Further, the inhibition at 100 µg/mL in the experiment with Botrytis cinerea [2] was determined as 66%. Also, in the experiment on Botrytis cinerea [3], the inhibition at 50 µg/mL is 59%.

Regarding `CC1(C)C[C@H](SCCS)[C@]23CC[C@@H](O)[C@@](C)(CC[C@@H]12)C3`, the inhibition at 200 µg/mL in the experiment with Botrytis cinerea [1] came to 38%. In addition, the inhibition at 100 µg/mL with Botrytis cinerea [2] was found to be 34%. Besides, in the experiment on Botrytis cinerea [3], the inhibition at 50 µg/mL was 32%.

As for `CC1(C)C[C@H](OCCN2C(=O)c3ccccc3C2=O)[C@]23CC[C@@H](O)[C@@](C)(CC[C@@H]12)C3`, the inhibition at 200 µg/mL with Botrytis cinerea [1] was 60%. For the same molecule, the inhibition at 100 µg/mL with Botrytis cinerea [2] stood at 55%. In addition, the inhibition at 50 µg/mL in the experiment with Botrytis cinerea [3] was found to be 50%.

As for `CO[C@H]1CC(C)(C)[C@@H]2CC[C@@]3(C)C[C@]12CC[C@H]3O` [2BETA-METHOXYCLOVAN-9ALPHA-OL], the inhibition at 200 µg/mL in the experiment on Botrytis cinerea [1] came to 83%. Besides, the inhibition at 100 µg/mL in the experiment with Botrytis cinerea [2] amounted to 60%. Further, in the experiment on Botrytis cinerea [3], the inhibition at 50 µg/mL amounted to 49%.

Regarding `CC1(C)C[C@H](O)[C@]23CC[C@@H](O)[C@@](C)(CC[C@@H]12)C3` [CLOVANEDIOL], in the experiment on Botrytis cinerea [1], the inhibition at 200 µg/mL amounted to 63%. In the experiment with Botrytis cinerea [2], the inhibition at 100 µg/mL was determined as 50%. Besides, in the experiment with Botrytis cinerea [3], the inhibition at 50 µg/mL turned out to be 36%.
